Screens deposited in PubChem by Sanford-Burnham Center for Chemical Genomics.
Scp-1 inhibitor: inhibitors of human Scp-1 phosphatase; Q9GZU7; Recombinant Scp1, phosphopeptide, malachite green phosphate absorbance; inhibition, % at 20 µM; 340,000 compounds, 0.88% hits; AID 493091;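 active = inhibition above about 50% at 20 µM, limit read from the data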;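 also: plate controls were DMSO wells with enzyme for no effect and wells lacking enzyme for full effect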
Target sequence (Q9GZU7 76-261 limits assumed): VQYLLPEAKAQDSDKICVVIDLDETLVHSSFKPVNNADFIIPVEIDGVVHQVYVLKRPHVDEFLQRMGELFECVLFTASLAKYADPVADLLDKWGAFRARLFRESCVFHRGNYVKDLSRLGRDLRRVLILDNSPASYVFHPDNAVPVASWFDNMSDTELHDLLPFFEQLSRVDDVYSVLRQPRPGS
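System: truncated SCP-1 phosphatase (76-261aa); medium: Tris acetate buffer pH 5.5 with MgCl2 and Tween-20; incubation: 45 min room-temperature reaction, 5 min colour, 30 min stabiliser; compound: single 20 µM dose, 1% DMSO; reagent: Phosphorylated 17-residue peptide substrate; read-out: % inhibition at 20 µM; technique: colorimetric free-phosphate detection, absorbance 630 nm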
SUMO1-SIM PPI: modulators of human SUMO1-mediated protein-protein interactions; P63165; SUMO1 binding to a labelled peptide, TR-FRET, 1 h; inhibition, % at 20 µM; 360,000 compounds, 0.33% hits; AID 602429; in the data active = inhibition above about 37%
Target sequence (P63165 whole entry, looked up): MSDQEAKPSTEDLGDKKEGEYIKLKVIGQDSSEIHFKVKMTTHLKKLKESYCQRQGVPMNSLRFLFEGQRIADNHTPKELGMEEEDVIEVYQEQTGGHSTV
STEP block: inhibitors of human striatal-enriched phosphatase STEP; P54829; recombinant STEP, OMFP fluorogenic substrate, fluorescence; inhibition, % at 20 µM; 360,000 compounds, 0.25% hits;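 active = inhibition at 20 µM, scaled per plate between control wells, above about 37%, limit read from the data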;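 also: 0% = DMSO with enzyme and substrate and 100% = substrate only without enzyme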
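System: STEP phosphatase, cell-free reaction; Buffer or medium: Bis-Tris pH 6.0 buffer with DTT, detergent; Incubation: 20 min at room temperature, dark; Measured by: fluorescence, 480/540 nm.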
LMPTP inh: LMPTP (human) inhibition; P24666; recombinant LMPTP-A, OMFP fluorogenic substrate, fluorescence intensity; inhibition, % at 20 µM; 360,000 compounds, 0.22% hits; AID 651560;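 active = compounds that cut the enzyme signal by at least half of the control window in the single-dose screen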;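 also: plate controls were DMSO wells with enzyme plus substrate for no effect and substrate without enzyme for full effect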
Target sequence (P24666 whole entry, looked up): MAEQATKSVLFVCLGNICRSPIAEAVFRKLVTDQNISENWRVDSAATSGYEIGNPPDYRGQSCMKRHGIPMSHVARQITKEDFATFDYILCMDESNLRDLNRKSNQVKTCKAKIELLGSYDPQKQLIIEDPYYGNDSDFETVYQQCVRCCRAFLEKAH
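Test system – LMPTP-A enzyme · Amount – LMPTP-A at 0.625 nM final in the reaction · Buffer or medium – Bis-Tris pH 6.0, DTT, detergent · Reagent – OMFP 400 µM · Doses – single 20 µM dose · Schedule – reaction 50 min, room temperature, dark · Detection – fluorescence intensity of OMFP turnover product · Evaluation – percent inhibition versus substrate-only and uninhibited controls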
DNMT1 block: DNMT1 (human) enzyme inhibition; P26358; DNMT1 molecular beacon, Hinp1I cleavage, fluorescence; inhibition (reported as % activation of signal), % at 10 µM; 360,000 compounds, 0.83% hits; AID 588458; in the data active = inhibition above about 50%
STEP inh conf: STEP (human) phosphatase inhibition, single concentration confirmation. shares compounds with STEP block. recombinant STEP, OMFP fluorogenic substrate, fluorescence. inhibition, % at 20 µM. 520 compounds, 32% hits; call rule not given here;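 also: 0% = enzyme with substrate plus DMSO and 100% = substrate without enzyme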
The depositor's hits bear a star; x = no result given. Most compounds without a hit are left out; they make up all but 1.7% or so of the library.

SMILES	Scp-1 inhibitor	SUMO1-SIM PPI	STEP block	LMPTP inh	DNMT1 block	STEP inh conf
O=C(/C=C/c1ccccc1Cl)N1CCN(c2ncccn2)CC1	-1	-7	68*	-1	7	-4
CCOC(=O)c1cnn(-c2ncnc3sc(C)c(C)c23)c1N	-6	-4	70*	0	-1	5
Cc1ccc(N2C(=O)N(c3ccc(C)cc3)C3CS(=O)(=O)CC32)cc1 (stereo unspecified)	-14	0	-4	-1	1	x
Cc1csc(NC(=O)CCCC(=O)O)c1-c1nc2ccccc2s1	33	12	93*	1	1	-7
O=C1CCCN1CCCNC(=S)Nc1ccc(F)cc1	6	1	43*	-1	2	2
O=C(N/N=C/c1ccccn1)c1cc(-c2ccc(Cl)s2)[nH]n1	47	1	42*	5	21	3
CC1(C(=O)NCc2cccs2)CCN1C(=O)Cc1ccc(Cl)cc1Cl (stereo unspecified)	x	3	0	-1	6	x
COc1cccc(C(=O)/C=C/Nc2ccc(S(=O)(=O)Nc3onc(C)c3C)cc2)c1	-2	3	43*	3	-4	7
CCCCCCc1c(O)c2ccccc2[nH]c1=O	-4	2	-1	1	-2	x
S=C(Nc1ccc(N2CCOCC2)cc1)Nc1ccc2snnc2c1	-8	8	4	1	-7	x
S=c1[nH]nc(-c2cccnc2)n1/N=C/c1ccc(Br)s1	-2	-4	36*	8	1	29*
S=C(Nc1ccccc1Cl)NC1CCC(NC(=S)Nc2ccccc2Cl)CC1 (stereo unspecified)	-5	2	44*	-3	20	4
COc1ccc(OCC(=O)Nc2ccc3oc(-c4ccncc4)nc3c2)cc1	34	-1	49*	4	-2	11
Cc1ccc(N(CCC#N)C(=O)CN2C(=O)NC(Cc3ccccc3)C2=O)cc1 (stereo unspecified)	-3	-1	1	0	2	x
C[C@@H]1CC=C[C@@H]2[C@H]1C(=O)N(Cc1ccccc1)[C@H]2c1cccc(Br)c1	1	1	3	3	4	x
O=C(Cc1ccccc1)c1c[nH]c(C(=O)NC2CCCC2)c1	-5	-2	1	0	6	x
Cc1n[nH]c(=O)nc1NCc1ccc(Cl)cc1	0	-2	39*	-2	3	20
COc1ccc(NC(=S)N(CCc2ccc(OC)c(OC)c2)Cc2ccccn2)cc1	-5	-1	48*	-1	1	13
N/C(=N\NC(=O)c1ccc(F)cc1)c1cc2ccccc2oc1=O	-1	-9	-1	-1	-1	x
O=C(Nc1ccc(N2CCCCC2)cc1)c1ccc(F)cc1F	-4	4	3	-2	-3	x
Cc1ccccc1NCC(=O)N=Nc1c(O)[nH]c2ccc([N+](=O)[O-])cc12	1	-14	4	0	-6	x
C/[N+]([O-])=C\c1cccc(OCCN2CCN(c3ncc(C(F)(F)F)cc3Cl)CC2)c1	-6	-16	-2	-1	1	x
C[C@@H]1CN([C@H](C)CO)C(=O)CCCn2nncc2CO[C@H]1CN(C)C(=O)NC1CCCCC1	x	1	-1	-3	5	x
CC1=C(C(=O)OCc2ccccc2)C(c2cccc([N+](=O)[O-])c2)NC(=O)N1CCCCCC(=O)O (stereo unspecified)	-4	-8	0	-1	6	x
NC(=NCc1ccc2c(c1)OCO2)NC(=O)c1ccccc1	15	12	70*	22	-8	35*
SMILES	Scp-1 inhibitor	SUMO1-SIM PPI	STEP block	LMPTP inh	DNMT1 block	STEP inh conf
CC1CCCC(NC(=O)CN2C(=O)NC(c3ccccc3)(c3ccccc3)C2=O)C1C (stereo unspecified)	-6	3	-1	2	11	x
COc1cc(C(=S)N2CCCCC2)ccc1O	0	6	98*	0	8	75*
O=C1c2ccccc2C(=O)C1(CO)c1ccc(OC(F)F)cc1	15	-26	0	-1	1	x
O=C(Nc1ccccc1)Nc1nnc(SCc2ccc(Cl)cc2)s1	-4	1	-2	0	9	x
COC(=O)c1ccc(NC(=O)CSC2=Nc3ccccc3C3CC=NN23)cc1 (stereo unspecified)	-11	-3	2	-1	-11	x
COc1cc(C(=O)NNC(=O)C2CC=CCC2C(=O)O)cc(OC)c1OC (stereo unspecified)	-5	3	119*	1	2	10
COc1ccc(CCNC(=O)Cc2cc3c(cc2[N+](=O)[O-])OCO3)cc1OC	5	-27	-2	-1	-7	x
N#Cc1cccnc1N1CCN(C(C(=O)NC2CCCC2)c2ccc(F)cc2)CC1 (stereo unspecified)	x	0	x	0	x	x
O=C1C(=O)N(CCCO)C(c2ccc(Br)cc2)/C1=C(\O)c1ccc(Br)cc1 (stereo unspecified)	-6	-8	41*	1	1	38*
COC(=O)C1=C(CS(=O)(=O)c2ccc(Cl)cc2)NC(=O)NC1c1ccc(O)cc1 (stereo unspecified)	8	-3	93*	-1	27	1
COc1cc(Cl)ccc1NC(=S)N(CCCN1CCOCC1)Cc1cn(C)c2ccccc12	-6	3	91*	-1	-9	49*
CC(Sc1ccccc1)C(=O)N1CCN(S(=O)(=O)c2ccccc2F)CC1 (stereo unspecified)	2	-1	-1	1	1	x
CC(C)CCN1C(=O)c2ccccc2C1c1nnnn1-c1ccc2c(c1)OCCO2 (stereo unspecified)	x	-4	x	0	x	x
O=C(Nc1ncccc1O)c1ccc(Cl)c(S(=O)(=O)N2CCCCC2)c1	-4	-8	3	0	-1	x
COCCCN(C(=S)Nc1c(C)cc(C)cc1C)C(C)c1ccccn1 (stereo unspecified)	-3	0	46*	-2	3	25*
Cc1nc2nc3c(c(=O)n2[nH]1)CCC3	-2	2	3	-1	3	x
NC(=O)C1(N2CCCCC2)CCN(C(=S)Nc2ccc(S(N)(=O)=O)cc2)CC1	-4	-2	92*	-1	-3	63*
O=C(Nc1cccc(S(=O)(=O)N2CCOCC2)c1)c1cnn2c(C(F)F)cc(-c3ccccc3)nc12	-15	-2	5	1	2	x
Cc1ccc(CN2C(=O)C(C)Nc3ncnc(N4CCN(c5ccccn5)CC4)c32)cc1 (stereo unspecified)	4	1	0	0	-6	x
O=C(N/N=C/c1cc(Br)cc(Br)c1O)c1ccncc1	-3	x	x	x	x	x
C/C(=N\NC(=O)c1ccc(OC2OCCOC2Oc2ccc(C(=O)N/N=C(\C)c3ccncc3)cc2)cc1)c1ccncc1 (stereo unspecified)	14	78*	45*	66*	34	-5
O=C(Nc1cccc(Cl)c1)Nc1ccc2c(c1)C(=O)OC2	-5	-2	112*	0	15	11
O=C(CC[C@H]1O[C@@H](n2ccc(=O)[nH]c2=O)[C@H](O)[C@@H]1O)N1CCN(c2ccccn2)CC1	x	2	-3	0	-1	x
CC(C)Oc1ccc(OCCCN2CCCCCC2)cc1	-6	-5	53*	-1	-1	-16
Cc1cc(C)c(S(=O)(=O)N2CCN(C(=O)c3cc4ccccc4oc3=O)CC2)c(C)c1	-12	-3	-3	3	-2	x
NS(=O)(=O)c1ccc(NC(=S)N2CCN(Cc3ccc4c(c3)OCO4)CC2)cc1	-24	-1	92*	-1	-1	25
